Assay outcomes deposited in PubChem by several laboratories.
core dimer inh: inhibitors of HCV core protein dimerization, primary screen, biochemical, TR-FRET, high-throughput. TR-FRET GST/Flag-core106 dimerization, 1536-well. inhibition, % at 5 µM. 0.33% of 300,000 active;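 active = inhibition above the mean of all tested compounds plus 3 SD, set per screening campaign, cut at about 45% in these data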
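Assay system: GST-tagged and Flag-tagged HCV core protein residues 1-106 / Times: compound-protein-antibody incubation 4 h at 22.5 °C / Signal: time-resolved FRET, ex 340 nm, em 617 and 671 nm / Evaluation: % inhibition based on acceptor/donor emission ratio / Benchmarks: wells lacking GST-core106 and wells with excess unlabelled core106 / Repeats: singlicate, one well per compound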
eIF4E 4G PPI: eIF4E–eIF4G protein interaction inhibitors, primary screen, biochemical, uHTS, TR-FRET, eIF4GI fragment. Eukaryotic translation initiation factor 4E (Mus musculus) + Eukaryotic translation …. inhibition, % at 21.7 µM. TR-FRET eIF4E-eIF4GI(517-606) binding, 2 h. AID 782, 2007. 0.37% of 220,000 active;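 active = inhibition above about 30%, limit read from the data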;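 also: 0% = full FRET control wells and 100% = background wells lacking eIF4GI fragment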
eIF4H FP inh: human eIF4H binding inhibitors, primary screen, translation initiation inhibitor project, biochemical, uHTS, fluorescence polarization; Eukaryotic translation initiation factor 4H (Homo sapiens), Q15056; eIF4H fluorescence polarization binding assay; inhibition, % at 35 µM; 0.94% of 290,000 active; AID 2012, 2009;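 also: calls also rest on retests at 20 µM and on dose response follow-up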
SUMO HTRF inh: inhibitors of in vitro SUMOylation cascade, primary screen, biochemical, HTRF, uHTS; inhibition, % at 35 µM; SUMO-conjugating enzyme UBC9 (Homo sapiens), P63279; HTRF SUMOylation assay, SAE1/SAE2 + UBC9; 0.36% of 290,000 active; in the data active = inhibition above about 50%, passing the limit was not always enough; inconclusive = no clear call, values can overlap the other calls
Target sequence (P63279 whole entry, looked up): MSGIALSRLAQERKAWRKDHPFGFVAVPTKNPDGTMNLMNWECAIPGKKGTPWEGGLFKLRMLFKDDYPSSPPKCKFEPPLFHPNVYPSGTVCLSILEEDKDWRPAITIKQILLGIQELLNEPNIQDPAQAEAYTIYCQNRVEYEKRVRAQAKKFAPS
PABP FP inh: PABP poly(A) RNA binding inhibitors, primary screen, biochemical, fluorescence polarization, uHTS. AID 2014, 2009. calls only at 35 µM. Polyadenylate-binding protein 1 (Homo sapiens), P11940. 1% of 290,000 active;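 also: calls also rest on retests at 20 µM and on dose response follow-up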
PABP1 MLLE inh: inhibitors of PABP1 MLLE–PAM2 peptide binding, primary screen, biochemical, fluorescence polarization, FITC-PAM2, GST-MLLE. 0.36% of 360,000 active. AID 588489, 2011. inhibition, % at 20 µM. Polyadenylate-binding protein 1 (Homo sapiens), P11940; in the data active = inhibition above about 35%, passing the limit was not always enough;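 also: plate controls were DMSO wells with GST-MLLE for no effect and wells lacking GST-MLLE protein for full effect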
* hit, by the source's call; i = inactive; ? = inconclusive; . = no result shown; + = active, no number; [ ] = dose if it differs, or a comment. Compounds with a hit are over-represented: about 1.8% of the library has one in this group of screens. Unless noted, no rule for the calls is given here.

SMILES | core dimer inh | eIF4E 4G PPI | eIF4H FP inh | SUMO HTRF inh | PABP FP inh | PABP1 MLLE inh
Cc1ccccc1NC(=O)CCS(=O)(=O)c1ccc(Br)cc1 | -9 | . | 10 | -5 | i | 0
O=C(O)C1CCCC[C@H]1C(=O)Nc1ncc([N+](=O)[O-])s1 (stereo partly drawn) | 2 | . | . | . | . | 9
CC(C)CCOc1ccc(C(CC(N)=O)C(=O)O)cc1 (stereo not drawn) | -2 | -1 | -8 | 5 | i | 3
O=C(Nc1ccc(-c2nc3ccccc3s2)c(OC(=O)c2ccccc2)c1)c1ccccc1 | 58* | 2 | -5 | ? | i | 4
Nc1[nH]c2cc([N+](=O)[O-])ccc2c1-c1ccccn1 | -62 | . | 51 | -11 | + | -133
CC1=CCC2C(=O)N(c3ccc(OC(=O)c4ccco4)cc3)C(=O)C2C1 (stereo not drawn) | 7 | -1 | -6 | 8 | i | -1
Cc1onc(-c2c(F)cccc2Cl)c1C(=O)OCC(=O)Nc1cccc(S(=O)(=O)N(C)C)c1 | . | . | . | . | . | -46
COc1ccc(C=Nc2ccc3[nH]ncc3c2)c(O)c1 | 0 | 4 | 77* | 56 | + | 0
CCN(CC)S(=O)(=O)c1cccc(NC(=O)COC(=O)c2cc(C)oc2C)c1 | 4 | 4 | -1 | 3 | i | -18
O=C(Nc1ccccc1Cl)c1cnccn1 | -4 | -11 | -10 | 6 | i | 3
CCn1c(=O)c2c3c(sc2n2c(=S)[nH]nc12)CCC3 | -5 | 52* | -10 | 12 | i | -60
O=C(/C=C/c1ccco1)N1CCCC(c2ccccc2)C1 (stereo not drawn) | 48* | 15 | 43 | 34 | i | 9
CCOC(=O)N1CCC(NC(=O)C2CCCN(S(=O)(=O)c3ccc4c(c3)oc(=O)n4C)C2)CC1 (stereo not drawn) | -2 | -1 | -3 | 6 | i | 4
Clc1ccc(CN2C3=NCCCN3c3ccccc32)cc1Cl | -1 | -2 | -4 | 10 | i | 19
S=C(Nc1ccc(Cl)cc1)c1sc(N2CCCCC2)nc1N1CCOCC1 | 20 | -42 | 79* | -11 | + | 28
Cc1ccc(-c2nc3ccccc3nc2-c2ccccc2)cc1 | 3 | . | -4 | -3 | i | -6
Cc1cc(C)nc(SC/C=C/c2ccccc2)n1 | -2 | . | 0 | -4 | i | 20
Cc1ccc(C(=O)NNC(=O)c2ccncc2)cc1C | -1 | . | -7 | 8 | i | -1
Cc1ccc(C(=O)NNC(=O)Cc2cccs2)cc1 | 6 | 1 | 4 | -4 | i | -19
CCOC(=O)C1=C(C(C)=O)C(c2cccnc2)C(C#N)=C(N)O1 (stereo not drawn) | 4 | 0 | 55* | 7 | + | 20
O=C(COC(=O)c1cccc(OC(F)F)c1)NCC1CCCO1 (stereo not drawn) | . | . | . | . | . | 8
Cc1ccc2c(c1)sc(C)[n+]2CCCS(=O)(=O)[O-] | 6 | -4 | 1 | 19 | i | 48*
CC(=O)c1ccc(NC(=S)Nc2ccc(Br)c(Cl)c2)cc1 | 0 | 0 | -10 | -3 | i | 44*
O=C(c1ccc2c(c1)OCO2)C1CCCN(C(=O)NCc2ccccc2)C1 (stereo not drawn) | -3 | -2 | 58* | -10 | + | -1
CCOC(=O)C1=C(CSc2nc(-c3ccncc3)ccc2C#N)OC(N)=C(C#N)C1c1cccnc1 (stereo not drawn) | 11 | 2 | 120* | 20 | + | 1
SMILES | core dimer inh | eIF4E 4G PPI | eIF4H FP inh | SUMO HTRF inh | PABP FP inh | PABP1 MLLE inh
CC(Sc1ncccn1)C(=O)NC1(C#N)CCCCC1 (stereo not drawn) | . | . | . | . | . | 13
CCOC(=O)c1c(NC(=O)C(Sc2ccccc2)c2ccccc2)sc(C(=O)N(C)C)c1C (stereo not drawn) | 14 | 4 | + | -22 | + | 16
O=C(c1cc2ccccc2oc1=O)N(c1ccc(Cl)cc1)C1C=CS(=O)(=O)C1 (stereo not drawn) | -12 | -2 | -18 | 18 | i | 3
COc1cc(Cl)c(C)cc1NC(=O)c1ccc(S(C)(=O)=O)cc1 | -1 | 1 | 0 | 7 | i | -12
CCN(CC(=O)Nc1c(F)cccc1F)C(=O)Cc1ccc2c(c1)CCC2 | 4 | . | . | . | . | 41*
Cc1c(C)n(C(=O)CSc2nc3ccccc3[nH]2)c2ccccc12 | -33 | 12 | 68* | 4 | + | -77
COc1ccc(NC2=NCC(=O)N2Cc2cccs2)cc1 | -2 | 43* | -6 | 28 | i | 2
CCCn1c(C)cc(C(=O)COc2ccc(C)nc2[N+](=O)[O-])c1C | 11 | 0 | 69* | 18 | + | -2
CCOC(=O)C1=NOC(COc2ccccc2C=O)C1 (stereo not drawn) | 7 | 2 | 6.7* | 0 | + | 17
O=C(Nc1ccc(C(=O)N2CCCC2)cc1)c1ccc(F)cc1Cl | -13 | . | 4 | 9 | i | 11
O=C(NCCN1CCOCC1)/C(=C\c1ccc(F)cc1)NC(=O)c1ccccc1 | -8 | . | . | . | . | -13
CCCC(=O)Nc1ccc2oc(-c3ccncc3)nc2c1 | -9 | -24 | 1 | 48 | i | -7
COc1ccc(O)c(/C=N/NC(=S)Nc2cccnc2)c1 | -3 | -1 | 12 | -12 | i | 41*
Cc1ccc(C(=O)OC/C(O)=C(\C#N)c2nc3ccccc3[nH]2)cc1S(=O)(=O)N1CCOCC1 | 0 | -5 | 13 | 2 | i | -29
O=C1C=C(N2CCOCC2)c2ccccc2C1=O | 17 | . | 1 | 96* | i | 11
O=C(COc1ccccc1)Nc1ccc(-c2nnc(-c3ccco3)o2)cc1 | 52* | 8 | -1 | -4 | i | 0
O=C(Nc1oc2ccccc2c(=O)c1-c1ccc(Br)cc1)c1ccco1 | 63* | . | . | . | . | -12
Cc1ccc(-c2c(C#N)c(N)nc3c2CCCCCC3)o1 | 8 | 2 | 4 | 24 | i | 24
CC1CCCCN1C(=S)NC(=O)c1cccs1 (stereo not drawn) | 1 | 92* | 7 | 18 | i | 20
Cc1ccc(CNC(=O)c2cc(S(=O)(=O)N3CCCCC3)ccc2N2CCOCC2)cc1 | . | . | . | . | . | 9
COc1ccccc1N1CCN(S(=O)(=O)Cc2ccccc2Cl)CC1 | 5 | 31* | -2 | 17 | i | -11
O=C(O/N=C1\C(=O)N(c2ccccc2)c2ccccc21)C1CC1 | 6 | 1 | + | -10 | i | -2
